From ChEMBL document CHEMBL1144753, “Inhibitors of DNA polymerase beta: activity and mechanism” (Bioorg Med Chem, 2008)
Active and inactive are the calls of the source. No cut-off for these calls is given here.

How the values were obtained:
A549 [1] = assay: Effect on DNA polymerase beta expression in human A549 cells at 3 uM after 48 hrs by Western blot analysis; format: functional, cell-based
In short: (§1)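 A549 cells grown in Ham's F12K with 10% fetal calf serum, exposed 48 h to compound. Whole-cell extracts prepared by freeze/thaw lysis, cleared at 15,000 × g. Extracts resolved on 15% SDS-PAGE, transferred to PVDF and probed with anti-human pol β antibody. Anti-β-actin served as loading control. HRP anti-goat IgG detection, followed by densitometric quantification.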

A549 [2] = assay: Inhibition of bleomycin-induced unscheduled DNA synthesis in human A549 cells at 3 uM; format: functional, cell-based
In short: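 A549 cells (~5×10^5) treated with 10 mM bleomycin for 30 min at 37 °C. Then 10 mM hydroxyurea, 2 mM nicotinamide, 5 µCi [3H]thymidine and inhibitor added, incubated 3 h. Stopped with ice-cold saline. Cells collected and TCA-precipitated on ice 30 min for scintillation counting of incorporated label. Run in triplicate.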

A549 [3] = assay: Cytotoxicity against human A549 cells after 48 hrs by MTT assay; settings: A549, 48 h
A549 [4] = assay: Effect on DNA polymerase beta expression in human A549 cells at 6 uM after 48 hrs by Western blot analysis; format: functional, cell-based; in short: as §1
A549 [5] = assay: Inhibition of bleomycin-induced unscheduled DNA synthesis in human A549 cells at 6 uM; format: functional, cell-based
In short: (§2)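 A549 cells (~5×10^5) treated with 10 mM bleomycin for 30 min at 37 °C. DMSO, 10 mM hydroxyurea, 2 mM nicotinamide, 5 μCi [3H]thymidine and inhibitor then added, triplicate flasks per concentration. Incubated 3 h, stopped with ice-cold saline. Cells pelleted and treated with ice-cold 5% TCA for 30 min; incorporated radioactivity read by scintillation counting.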

A549 [6] = assay: Effect on DNA polymerase beta expression in human A549 cells at 25 uM after 48 hrs by Western blot analysis; format: functional, cell-based
In short: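 A549 cells grown at 37 °C, 5% CO2 in Kaighn's F12 with 10% fetal calf serum, exposed 48 h to inhibitor at 25 μM (final DMSO <0.05%). Whole-cell extracts made by freeze/thaw, then resolved on 15% SDS-PAGE and blotted to PVDF. Probed with anti-human pol β antibody, with anti-β-actin as loading control. HRP detection; bands scanned and quantified.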

A549 [7] = assay: Inhibition of bleomycin-induced unscheduled DNA synthesis in human A549 cells at 25 uM; format: functional, cell-based; in short: as §2
[8] = molecular target: DNA polymerase beta (Rattus norvegicus) (UniProt P06766); assay: Inhibition of lyase activity of DNA polymerase beta
[9] = molecular target: DNA polymerase beta (Rattus norvegicus) (UniProt P06766); assay: Inhibition of polymerase activity of DNA polymerase beta

Row | Compound | Activity (A549 [1]) | Activity (A549 [2]) | IC50 (A549 [3]) [µM] | Activity (A549 [4]) | Activity (A549 [5]) | Activity (A549 [6]) | Activity (A549 [7]) | IC50 [8] [µM] | IC50 [9] [µM]
1 | C=C(C)[C@@H]1CC[C@]2(C(=O)O)CC[C@]3(C)[C@H](CC[C@@H]4[C@@]5(C)CC[C@H](O)C(C)(C)[C@@H]5CC[C@]43C)[C@@H]12 [BETULINIC ACID] | inactive | Active | 6.65 | – | – | – | – | – | –
2 | O=c1ccc2ccc(Oc3cc4ccc(O)cc4oc3=O)cc2o1 [EDGEWORIN] | – | – | 80.2 | inactive | Active | – | – | – | –
3 | CC1(C)CC[C@]2(C(=O)O)CC[C@]3(C)C(=CC[C@@H]4[C@@]5(C)CC[C@H](O)C(C)(C)[C@@H]5CC[C@]43C)[C@@H]2C1 [OLEANOLIC_ACID] | – | – | > 100 | – | – | inactive | Active | 26.3 | 25
4 | CC[C@H](/C=C/[C@@H](C)[C@H]1CC[C@H]2[C@@H]3CC=C4C[C@@H](O)CC[C@]4(C)[C@H]3CC[C@]12C)C(C)C [STIGMASTEROL] | – | – | 98.2 | inactive | – | – | – | 60.3 | > 250
